This is one part of a sample in which hits are shown more often than they occur.
Fibroblast inh: blocks proliferation of human lung fibroblasts; LL 47 human lung fibroblast viability, ATP luminescence; active compounds read low; viability, % at 10 µM; actives 1.1% (n = 85,000);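 active = viability at or below 50% in the single dose screen; inactive = viability above 50%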;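 note: compound exposure lasted 72 h before the ATP readout; 100% = median luminescence of untreated cell-only wells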
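Assay system: human lung fibroblast line LL 47, low passage. Input: 1,150 fibroblasts seeded per well. Times: overnight cell rest, 72 h compound treatment at 37 °C. Evaluation: % viability of median cell-only signal. Technique: luminescent ATP detection, CellTiter-Glo. Control set: cell-only wells, no compound.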
PTEN del growth: growth suppressors of cells with PTEN tumor suppressor deletion; HCT116 PTEN-null viability, CellTiter-Glo, 60 h; active compounds read low; viability, % at 10 µM; actives 1.2% (n = 140,000);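 active = viability at or below a set limit, 4 SD under the median of all tested compounds, cut at about 3.7% in these data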;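 note: PTEN knockout HCT116 line with beta catenin targeted HCT116 as companion control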
H69AR growth 86K: growth inhibitors of human H69AR lung tumor cells. viability, % at 10 µM. actives 6% (n = 85,000). H69AR lung tumor viability, ATP luminescence, 72 h; active compounds read low. AID 598;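 active = viability at or below 40%; inactive = viability above 40%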;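 note: multidrug resistant small cell line overexpressing MRP-1 efflux transporter; 100% = mean luminescence of untreated control wells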
Phagocyt inh: macrophage phagocytosis inhibition. actives 0.07% (n = 110,000). J774A.1 macrophage IgG-bead phagocytosis, imaging. inhibition, % at 5 µM;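 active = inhibition above the mean of the plate negative controls plus 5 SD, cut at about 13% in these data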;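 note: phagocytic index as fraction of beads internalized from green versus red external bead signal; plate controls were DMSO negative control for no effect and cytochalasin-D positive control for full effect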
HCT116 bCat-KO: beta-catenin-lacking colon tumor cell growth suppression | HCT116 beta-catenin knockout viability, CellTiter-Glo, 60 h; active compounds read low | viability, % at 10 µM | actives 1.5% (n = 140,000);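 active = viability at or under a set limit, the compound median less 4 SD, cut at about 6% in these data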;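 note: 0% = Hyamine 1622 control at 20 µM and 100% = untreated cell control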
HUVEC inhibit: human endothelial cell proliferation inhibition; HUVEC proliferation, CellTiter-Glo luminescence, 72 h; active compounds read low; viability, % at 10 µM (by protocol); actives 1.1% (n = 86,000); AID 648;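 active = viability at or below 30%; inactive = viability above 30%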;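 note: 100% = median luminescence of DMSO-only cell control wells on each plate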
* hit, by the source's call; · = not tested or not shown.

SMILES	Fibroblast inh	PTEN del growth	H69AR growth 86K	Phagocyt inh	HCT116 bCat-KO	HUVEC inhibit
CCn1c2ccccc2n2c(=O)c(=O)n(CC(=O)Nc3ccc(C(C)C)cc3)nc12	·	93.8	·	-2.9	91.1	·
CC1CCCC(NC(=O)COC(=O)CN2C(=O)C3CCCCC3C2=O)C1C (centres undefined)	·	98.5	·	-3.0	91.3	·
Cc1ccc(S(=O)(=O)n2cnc3cc([N+](=O)[O-])ccc32)cc1C	·	99.3	·	·	89.5	·
CC(c1ccccc1C(O)c1ccccc1)N(C)C (centres undefined)	·	99.9	·	-3.8	91.7	·
CCn1c(COc2ccc(Cl)cc2)nnc1SCc1nc2ccccc2[nH]1	91.2	39.9	4.4*	-3.1	38.3	88.2
O=C(Nc1nnc(-c2ccc3c(c2)CCCC3)o1)c1ccccc1	64.1	11.2	38.1*	-0.6	12.6	22.7*
Cc1nn(Cc2ccc(Cl)c(Cl)c2)c(C)c1NC(=O)c1cc(-c2ccc3c(c2)OCO3)on1	76.4	1.8*	1.4*	-1.4	1.5*	12.2*
C=CCn1c(O)c(C2=c3ccccc3=NC2=O)s/c1=N/c1nccs1	41.7*	26.9	23.2*	-0.4	27.7	65.8
CCOC(=O)c1cnc(-n2nc(C)cc2C)nc1NC1CCCCC1	·	2.1*	1.1*	1.8	1.9*	31.8
Cc1ccc(NCc2nc3ccccc3n2CCOc2ccccc2)cc1	·	36.4	·	9.5	29.8	·
Cc1[nH]c2ccccc2c1C(O)CN1CCN(c2cccc(C(F)(F)F)c2)CC1 (centres undefined)	42.7*	22.4	1.3*	0.7	29.1	2.4*
COc1ccc(N/C(N)=N/c2nc(CSc3ccc(Cl)cc3)cc(=O)[nH]2)cc1	93.8	74.6	16.3*	1.7	78.1	53.9
COc1ccc(OC)c(N(CC(=O)N2CCc3ccccc3C2)S(C)(=O)=O)c1	101.2	94.0	82.8	·	99.4	86.3
CCC(=O)Nc1nonc1-c1nc2ccccc2n1Cc1ccccc1	77.1	63.9	66.4	3.1	68.9	88.1
CN(c1ccc(Cl)cc1)c1cc(=O)n(C)c2ccccc12	90.3	63.9	43.6	-0.9	62.9	51.0
O=C(O)CCCC(=O)Nc1ccccc1C(=O)N1CCCC1	93.7	103.8	89.7	-2.1	103.9	85.0
Cc1[nH]c2ccccc2c1NC(=O)CN1CCN(c2cccc(C(F)(F)F)c2)CC1	96.0	66.1	41.1	-1.4	81.1	82.1
CC1(C)Cc2c(c(N3CCOCC3)nc3snc(Br)c23)CO1	88.6	80.8	19.2*	0.0	97.0	94.3
CN1CCN(CCC(=O)N2c3ccccc3Sc3ccc(C(F)(F)F)cc32)CC1	90.9	102.4	85.1	0.1	95.4	85.0
COc1ccc2[nH]c3c(N4CCC(O)(c5cccc(C(F)(F)F)c5)CC4)ncnc3c2c1	·	5.4	·	0.4	4.5*	·
OCCNCc1cc(Br)ccc1OCc1ccc(Cl)cc1Cl	·	14.9	·	·	4.7*	·
CN1CCN(c2ccccc2NC(=O)COc2ccc(Br)cc2)CC1	95.8	·	86.5	-0.3	90.5	84.6
O=[N+]([O-])c1cc(S(=O)(=O)NCCN2CCOCC2)ccc1Sc1nnnn1-c1ccccc1	·	8.1	·	-2.3	7.8	·
CC1CCCC(NC(=O)CCn2c(=O)oc3ccccc32)C1C (centres undefined)	104.2	91.8	96.2	·	87.2	93.5
COc1ccccc1CCC(=O)Nc1nc2ccccc2[nH]1	90.6	8.1	21.1*	0.3	7.2	90.3
SMILES	Fibroblast inh	PTEN del growth	H69AR growth 86K	Phagocyt inh	HCT116 bCat-KO	HUVEC inhibit
CCOCC(=O)Nc1nc2ccc(C)cc2s1	89.9	83.4	40.2	·	85.3	80.5
O=C(/C=C/NNC(=O)c1ccccc1)c1ccc(Br)cc1	59.1	99.1	34.2*	1.9	90.0	73.5
N#C/C(=C\c1ccc(Sc2ccccc2)o1)c1nc2ccccc2[nH]1	·	91.3	·	-2.5	89.1	·
c1coc(C2Nc3cccc4cccc(c34)N2)c1	98.5	89.5	6.7*	-3.2	92.5	77.7
Cc1cc(NC(=O)c2cc3nc4c(c(C(F)(F)F)n3n2)CCc2ccccc2-4)no1	103.1	·	29.0*	-0.7	·	102.0
CNC(=O)N(O)C1N(c2ccccc2)C(=S)SC1(C)C (centres undefined)	·	96.2	·	-10.6	96.3	·
CCc1ccc(OCC(=O)NC(NC(=S)Nc2ccccc2)C(Cl)(Cl)Cl)cc1 (centres undefined)	·	7.7	·	-1.6	2.4*	·
Cc1ccc(C(=O)Nc2nc3ccc(S(C)(=O)=O)cc3s2)s1	101.0	84.5	38.4*	0.4	87.0	84.9
CCCCCN1CSC(=S)N(Cc2ccccc2)C1	·	3.3*	·	-7.7	5.6*	·
COC(=O)c1cc(OC)c(OC)cc1NC(=O)c1c(-c2ccccc2Cl)noc1C	·	57.6	34.7*	-1.1	79.2	89.0
Cc1ccc(C(=O)CC2(O)C(=O)N(Cc3ccccc3Cl)c3ccccc32)o1 (centres undefined)	89.1	14.4	18.5*	0.0	22.9	81.9
O=C(CCN1C(=O)c2ccccc2C1=O)Oc1ccc2ccccc2c1	101.9	96.7	92.6	·	88.9	93.2
Cn1c(=O)n(C)c2cc(NC(=O)CCl)ccc21	41.9*	5.2	1.5*	0.0	8.1	54.4
O=C(/C=C/c1ccc(F)cc1)NCCc1ccc2c(c1)OCCO2	·	89.8	·	-12.8	89.7	·
O=C(CN1CCCC1)Nc1ccc(-c2nc3cc(NC(=O)CN4CCCC4)ccc3o2)cc1	23.4*	3.7*	47.4	1.8	2.4*	65.0
Cc1ccc([N+](=O)[O-])cc1-c1ccc(/C=N/NC(=O)c2cc3c(ccc4ccccc43)o2)o1	·	79.4	·	-0.8	86.8	·
Cc1ccc(CNC(=O)CSc2nc(N3CCCCC3)nc(N3CCCCC3)n2)cc1	84.0	79.6	99.0	-0.3	84.5	64.5
CCOC(=O)c1ccc(N=c2sc(C(=O)OC)cc(=O)n2-c2ccc(C(=O)OCC)cc2)cc1	·	3.9	·	·	3.3*	·
COc1ccc(NC(C)=O)cc1NC(=O)CSc1nnc(-c2ccc(F)cc2)n1N	102.2	110.5	96.6	-0.8	90.3	98.5
O=C(CCl)Nc1ccccc1Sc1ccc(Cl)cc1	·	2.5*	·	-0.2	2.1*	·
O=C(CSc1nnc(COc2ccccc2)n1Cc1ccco1)c1ccc(F)cc1	83.2	84.1	38.9*	-0.5	88.3	91.4
Cn1cc([N+](=O)[O-])c(C(=O)Nc2cc(Oc3ccccc3)cc([N+](=O)[O-])c2)n1	·	1.7*	·	-7.7	1.6*	·
C=CCN1C(=Nc2cccnc2)SCC1(O)c1ccc(C)cc1 (centres undefined)	86.5	26.9	34.1*	0.3	19.7	1.8*
Cc1ccc(S(=O)(=O)Nc2cccc(-c3cn4ccsc4n3)c2)cc1	88.2	32.5	30.3*	1.5	39.6	69.7
N=c1c2c(-c3ccccc3)c(-c3ccccc3)n(Cc3ccccc3)c2ncn1CCCn1ccnc1	2.4*	2.0*	-0.2*	·	1.2*	2.3*

Screening data: PubChem, several laboratories
